{
  "source": "paper PMC7668563",
  "about": "(International journal of molecular biology (Edmond, Okla.), 2020)",
  "key": {"[1]": {"tested_on": "human breast adenocarcinoma cell line, MCF-7", "assay": "MTT cell viability assay on MCF-7, 72 h exposure", "type": "cell-based", "settings": "read-out: IC50 (±SD), MCF-7, MCF-7, 72 h of exposure", "in_short": "(§1)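 HT-29 was grown in McCoy's 5A with 10% FBS. MCF-7 was grown in MEM with 10% FBS and 0.01 mg/mL insulin. Both were kept at 37°C, 5% CO2, trypsinized at 70–80% confluency and seeded at 1.5×10^4 cells/well for 24 h. Cells were then exposed for 72 h to test compound in 5% DMSO/95% medium, with DMSO-medium controls. MTT was added as a 2.67 mg/mL solution for 2 h. Formazan was dissolved in 10% Triton X-100/isopropanol and read at A570 minus A620. IC50 came from a sigmoidal fit of viability vs log concentration, eight replicas, triplicate, ±SD.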"}, "[2]": {"tested_on": "human colorectal adenocarcinoma cell line, HT-29", "assay": "MTT cell viability assay on HT-29, 72 h exposure", "type": "cell-based", "settings": "read-out: IC50 (±SD), HT-29, HT-29, 72 h of exposure", "in_short": "as §1"}, "[3]": {"target": "T1, apo-human transferrin (apo-hTf) (Homo sapiens, UniProt P02787)", "T1 sequence (P02787 20-698)": "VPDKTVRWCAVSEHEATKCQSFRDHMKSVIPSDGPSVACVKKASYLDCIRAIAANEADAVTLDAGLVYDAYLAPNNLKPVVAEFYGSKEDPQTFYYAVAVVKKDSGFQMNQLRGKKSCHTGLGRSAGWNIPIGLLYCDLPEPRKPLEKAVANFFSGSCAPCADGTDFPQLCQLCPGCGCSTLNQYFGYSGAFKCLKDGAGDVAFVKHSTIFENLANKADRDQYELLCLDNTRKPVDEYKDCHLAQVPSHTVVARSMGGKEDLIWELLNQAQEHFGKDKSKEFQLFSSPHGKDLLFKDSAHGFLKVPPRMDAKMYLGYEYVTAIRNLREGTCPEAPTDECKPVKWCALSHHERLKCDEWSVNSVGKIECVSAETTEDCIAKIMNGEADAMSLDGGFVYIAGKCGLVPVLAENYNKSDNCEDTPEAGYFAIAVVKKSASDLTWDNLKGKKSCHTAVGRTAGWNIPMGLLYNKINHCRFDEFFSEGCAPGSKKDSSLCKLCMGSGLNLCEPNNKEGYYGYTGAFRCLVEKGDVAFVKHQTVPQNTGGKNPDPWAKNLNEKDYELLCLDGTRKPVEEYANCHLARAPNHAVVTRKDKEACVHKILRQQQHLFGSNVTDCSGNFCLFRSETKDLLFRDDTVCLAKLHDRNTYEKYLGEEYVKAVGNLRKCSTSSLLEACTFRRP", "assay": "UV-Vis absorbance titration of apo-hTf", "type": "binding"}, "[4]": {"target": "T1, apo-human transferrin (apo-hTf)", "assay": "Fluorescence quenching of apo-hTf", "type": "binding", "settings": "for biomolecular quenching rate constant kq: kq=Ksv/τ0; for Stern-Volmer quenching constant Ksv / number of binding sites n: pH 7.4; for quenching association constant Ka: pH 7.4, modified Stern-Volmer", "in_short": "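Intrinsic fluorescence of apo-hTf in Tris-HCl pH 7.4 was titrated with test compound (Tris-HCl/2% DMSO). Conditions: excitation 280 nm, emission 290–500 nm, slits 10/5 nm, 1.0 cm quartz cell, at 296, 303, 310 and 317 K, triplicate titrations. Intensities were corrected for inner filter effect using absorbances at excitation and emission wavelengths. Ksv came from Stern-Volmer plots of F0/F vs [Q]; kq = Ksv/τ0 (τ0 ~1.0×10−8); Ka and n came from the modified Stern-Volmer equation.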"}, "[5]": {"target": "T1, apo-human transferrin (apo-hTf)", "assay": "Thermodynamic parameters of apo-hTf complex formation", "type": "binding", "in_short": "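Ksv values were obtained from apo-hTf fluorescence quenching at pH 7.4 at 296, 303, 310 and 317 K. ΔH°, ΔS° and ΔG° were derived from linear regression of ln(Ksv) vs 1/T (Van't Hoff equation).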"}, "[6]": {"target": "T1, apo-human transferrin (apo-hTf)", "assay": "Fluorescence resonance energy transfer", "type": "binding", "in_short": "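Emission spectrum of 1.0×10−5 mol L−1 apo-hTf and absorption spectrum of 1.0×10−5 mol L−1 test compound were recorded in 20 mM Tris-HCl pH 7.4 at room temperature, 260–450 nm, and their spectral overlap determined. E was calculated from apo-hTf fluorescence without and with equimolar test compound. R0 and donor–acceptor distance r came from Förster equations.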"}, "[7]": {"target": "T1, apo-human transferrin (apo-hTf)", "assay": "Far-UV circular dichroism titration of apo-hTf, secondary structure content", "in_short": "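Apo-hTf (4.0×10−7 mol L−1) in 2 mM Tris-HCl pH 7.4 was titrated with a 1.0×10−3 mol L−1 stock of test compound in Tris-HCl/2% DMSO, to final 0–2.4×10−6 mol L−1. Far-UV CD was recorded from 190–250 nm under nitrogen in a 1.0 cm cell: six scans at 100 nm/min. Baseline was buffer ± DMSO at room temperature. α-Helix was derived from MRE at 208 nm; β-sheet and random coil by the CD-RRG method.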"}, "[8]": {"target": "T1, apo-human transferrin (apo-hTf)", "settings": "cited from earlier work; for Ka: Cp2VCl2 bound to apo-hTf"}, "[9]": {"settings": "apo-hTf:Cp2VCl2 complex, ref Zhang et al. 64"}},
  "note": "Read-outs that look alike come from different tables or passages of the source.",
  "data": [
    {"smiles": "[Cl-].[Cl-].[V+4].c1cc[cH-]c1.c1cc[cH-]c1", "note": "[Cp2VCl2]", "values": [
      {"measurement": "IC50", "setting": "[1]", "result": 50, "unit": "µM"},
      {"measurement": "IC50", "setting": "[2]", "result": 33, "unit": "µM"},
      {"measurement": "Ka at 280 nm", "setting": "[3]; absorbance at 280 nm", "result": 3240, "unit": "M⁻¹"},
      {"measurement": "Ka at 361 nm", "setting": "[3]; absorbance at 361 nm", "result": 2670, "unit": "M⁻¹"},
      {"measurement": "Association constants, Ka, 280 nm", "setting": "[3]; absorbance of apo-hTf at 280 nm, pH 7.4", "result": "3.24 10^3 M^−1"},
      {"measurement": "Association constants, Ka, 361 nm", "setting": "[3]; absorbance of apo-hTf at 361 nm, pH 7.4", "result": "2.67 10^3 M^−1"},
      {"measurement": "biomolecular quenching rate constant kq", "setting": "[4]; 296 K", "result": "3.564e+12", "unit": "M⁻¹ s⁻¹"},
      {"measurement": "Stern-Volmer quenching constant Ksv", "setting": "[4]; 296 K", "result": 35640, "unit": "M⁻¹"},
      {"measurement": "number of binding sites n", "setting": "[4]; 296 K", "result": 1.23},
      {"measurement": "quenching association constant Ka", "setting": "[4]; 296 K", "result": 444400, "unit": "M⁻¹"},
      {"measurement": "biomolecular quenching rate constant kq", "setting": "[4]; 303 K", "result": "4.085e+12", "unit": "M⁻¹ s⁻¹"},
      {"measurement": "Stern-Volmer quenching constant Ksv", "setting": "[4]; 303 K", "result": 40850, "unit": "M⁻¹"},
      {"measurement": "number of binding sites n", "setting": "[4]; 303 K", "result": 1.2},
      {"measurement": "quenching association constant Ka", "setting": "[4]; 303 K", "result": 337500, "unit": "M⁻¹"},
      {"measurement": "biomolecular quenching rate constant kq", "setting": "[4]; 310 K", "result": "4.26e+12", "unit": "M⁻¹ s⁻¹"},
      {"measurement": "Stern-Volmer quenching constant Ksv", "setting": "[4]; 310 K", "result": 42600, "unit": "M⁻¹"},
      {"measurement": "number of binding sites n", "setting": "[4]; 310 K", "result": 1.16},
      {"measurement": "quenching association constant Ka", "setting": "[4]; 310 K", "result": 240500, "unit": "M⁻¹"},
      {"measurement": "biomolecular quenching rate constant kq", "setting": "[4]; 317 K", "result": "4.936e+12", "unit": "M⁻¹ s⁻¹"},
      {"measurement": "Stern-Volmer quenching constant Ksv", "setting": "[4]; 317 K", "result": 49360, "unit": "M⁻¹"},
      {"measurement": "number of binding sites n", "setting": "[4]; 317 K", "result": 1.11},
      {"measurement": "quenching association constant Ka", "setting": "[4]; 317 K", "result": 159800, "unit": "M⁻¹"},
      {"measurement": "∆G°", "setting": "[5]; 296 K", "result": -6.169, "unit": "kcal/mol"},
      {"measurement": "∆G°", "setting": "[5]; 303 K", "result": -6.379, "unit": "kcal/mol"},
      {"measurement": "∆G°", "setting": "[5]; 310 K", "result": -6.587, "unit": "kcal/mol"},
      {"measurement": "∆G°", "setting": "[5]; 317 K", "result": -6.797, "unit": "kcal/mol"},
      {"measurement": "∆H°", "setting": "[5]; pH 7.4, from Ksv at 296-317 K", "result": 2.713, "unit": "kcal/mol"},
      {"measurement": "∆S°", "setting": "[5]; pH 7.4, from Ksv at 296-317 K", "result": 125.52, "unit": "J/mol K"},
      {"measurement": "Förster critical energy transfer distance R0", "setting": "[6]; k^2=2/3, n=1.336, ØD=0.118", "result": 1.78, "unit": "nm"},
      {"measurement": "binding distance r (donor-acceptor)", "setting": "[6]; k^2=2/3, n=1.336, ØD=0.118", "result": 2.08, "unit": "nm"},
      {"measurement": "efficiency of energy transfer E", "setting": "[6]; room temperature, 1.0×10^−5 mol L^−1 each", "result": 0.281},
      {"measurement": "other secondary structure content of apo-hTf", "setting": "[7]; compound concentration 0.4 (M)", "result": 20, "unit": "%"},
      {"measurement": "random coil content of apo-hTf", "setting": "[7]; compound concentration 0.4 (M)", "result": 33.7, "unit": "%"},
      {"measurement": "α-helix content of apo-hTf", "setting": "[7]; compound concentration 0.4 (M)", "result": 28.4, "unit": "%"},
      {"measurement": "β-sheet content of apo-hTf", "setting": "[7]; compound concentration 0.4 (M)", "result": 17.9, "unit": "%"},
      {"measurement": "other secondary structure content of apo-hTf", "setting": "[7]; compound concentration 0.8 (M)", "result": 20.1, "unit": "%"},
      {"measurement": "random coil content of apo-hTf", "setting": "[7]; compound concentration 0.8 (M)", "result": 33.9, "unit": "%"},
      {"measurement": "α-helix content of apo-hTf", "setting": "[7]; compound concentration 0.8 (M)", "result": 27.9, "unit": "%"},
      {"measurement": "β-sheet content of apo-hTf", "setting": "[7]; compound concentration 0.8 (M)", "result": 18.1, "unit": "%"},
      {"measurement": "other secondary structure content of apo-hTf", "setting": "[7]; compound concentration 1.2 (M)", "result": 20.4, "unit": "%"},
      {"measurement": "random coil content of apo-hTf", "setting": "[7]; compound concentration 1.2 (M)", "result": 34.1, "unit": "%"},
      {"measurement": "α-helix content of apo-hTf", "setting": "[7]; compound concentration 1.2 (M)", "result": 27.2, "unit": "%"},
      {"measurement": "β-sheet content of apo-hTf", "setting": "[7]; compound concentration 1.2 (M)", "result": 18.3, "unit": "%"},
      {"measurement": "other secondary structure content of apo-hTf", "setting": "[7]; compound concentration 1.6 (M)", "result": 20.7, "unit": "%"},
      {"measurement": "random coil content of apo-hTf", "setting": "[7]; compound concentration 1.6 (M)", "result": 34.3, "unit": "%"},
      {"measurement": "α-helix content of apo-hTf", "setting": "[7]; compound concentration 1.6 (M)", "result": 26.5, "unit": "%"},
      {"measurement": "β-sheet content of apo-hTf", "setting": "[7]; compound concentration 1.6 (M)", "result": 18.5, "unit": "%"},
      {"measurement": "other secondary structure content of apo-hTf", "setting": "[7]; compound concentration 2 (M)", "result": 20.8, "unit": "%"},
      {"measurement": "random coil content of apo-hTf", "setting": "[7]; compound concentration 2 (M)", "result": 34.5, "unit": "%"},
      {"measurement": "α-helix content of apo-hTf", "setting": "[7]; compound concentration 2 (M)", "result": 25.8, "unit": "%"},
      {"measurement": "β-sheet content of apo-hTf", "setting": "[7]; compound concentration 2 (M)", "result": 18.9, "unit": "%"},
      {"measurement": "other secondary structure content of apo-hTf", "setting": "[7]; compound concentration 2.4 (M)", "result": 21.1, "unit": "%"},
      {"measurement": "random coil content of apo-hTf", "setting": "[7]; compound concentration 2.4 (M)", "result": 34.6, "unit": "%"},
      {"measurement": "α-helix content of apo-hTf", "setting": "[7]; compound concentration 2.4 (M)", "result": 25.1, "unit": "%"},
      {"measurement": "β-sheet content of apo-hTf", "setting": "[7]; compound concentration 2.4 (M)", "result": 19.2, "unit": "%"},
      {"measurement": "Ka", "setting": "[8]; ref Du et al. 63", "result": 137000, "unit": "M⁻¹"},
      {"measurement": "Ka", "setting": "[8]; ref Zhang et al. 64", "result": 32800, "unit": "M⁻¹"},
      {"measurement": "Ksv", "setting": "[8]; [9]", "result": 30400, "unit": "M⁻¹"},
      {"measurement": "kq", "setting": "[8]; [9]", "result": "3.04e+12", "unit": "M⁻¹ s⁻¹"}
    ]}
  ]
}
